Measurements: ChEMBL document CHEMBL1138290 (J Med Chem, 2007)
pEC50, pIC50: −log10 of the molar value.

Assays:
K562 = assay: Antiproliferative activity against human K562 cells after 48 hrs; format: functional, cell-based; settings: K562, 48 h
How it was run: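 Growth of K562 cells measured by counting cells with a hemocytometer after 48 h (2 days) of drug treatment. IC50 is the mean of at least three independent determinations.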

Tubulin [1] = molecular target: Tubulin (Sus scrofa, UniProt P02554+P02550); assay: Inhibition of porcine brain tubulin polymerization
Tubulin [2] = assay: Displacement of [3H]colchicine from biotinylated tubulin by scintillation proximity assay; format: protein-complex assay, Homo sapiens
[3] = Cytotoxicity against human KB/HeLa cells after 48 hrs by XTT assay; format: functional, cell-based
How it was run: (§1)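 XTT proliferation assay with 48 h incubation with test compound. Each experiment run at least in duplicate (n = 2). IC50 calculated by nonlinear regression of dose-response curves.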

SK-OV-3 = assay: Cytotoxicity against human SKOV3 cells after 48 hrs by XTT assay; format: functional, cell-based; settings: SK-OV-3, 48 h; how it was run: as §1
SF-268 = assay: Cytotoxicity against human SF268 cells after 48 hrs by XTT assay; format: functional, cell-based; settings: SF-268, 48 h; how it was run: as §1
NCI-H460 = assay: Cytotoxicity against human NCI-H460 cells after 48 hrs by XTT assay; format: functional, cell-based; settings: NCI-H460, 48 h; how it was run: as §1
RKO [4] = assay: Cytotoxicity against human RKO cells after 48 hrs by XTT assay; format: functional, cell-based; how it was run: as §1
RKO [5] = assay: Cytotoxicity against human RKO cells with ectopic-inducible expression of p27kip1 after 48 hrs by XTT assay; format: functional, cell-based; how it was run: as §1
[6] = Antiproliferative activity against rat L12 cells after 48 hrs by XTT assay; format: functional, cell-based
[7] = Antiproliferative activity against rat multidrug-resistant L12 cells after 48 hrs by XTT assay; format: functional, cell-based; settings: L1.2, 48 h; how it was run: as §1
L1210 [8] = assay: Antiproliferative activity against mouse L1210 cells after 48 hrs by XTT assay; format: functional, cell-based; settings: L1210, 48 h; how it was run: as §1
L1210 [9] = assay: Antiproliferative activity against mouse vincristine-resistant L1210 cells after 48 hrs by XTT assay; format: functional, cell-based; settings: L1210, 48 h; how it was run: as §1
P388 [10] = assay: Antiproliferative activity against mouse P388 cells after 48 hrs by XTT assay; format: functional, cell-based; settings: P388, 48 h; how it was run: as §1
P388 [11] = assay: Antiproliferative activity against mouse adriamycin-resistant P388 cells after 48 hrs by XTT assay; format: functional, cell-based; settings: P388, 48 h; how it was run: as §1
[12] = Cell cycle arrest in KB/HeLa cells assessed as accumulation at G2/M phase after 24 hrs by flow cytometric analysis; format: functional, cell-based; settings: Homo sapiens
How it was run: (§2)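 Subconfluent KB/HeLa cells exposed to a range of compound concentrations for 24 h. Cell cycle phase distribution determined by flow cytometry. Experiments run at least in duplicate (n = 2).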

[13] = Cell cycle arrest in KB/HeLa cells assessed as accumulation at S phase at 0.1 nM after 24 hrs by flow cytometric analysis; format: functional, cell-based; settings: Homo sapiens; how it was run: as §2
[14] = Cell cycle arrest in KB/HeLa cells assessed as accumulation at S phase at 3.16 nM after 24 hrs by flow cytometric analysis; format: functional, cell-based; settings: Homo sapiens; how it was run: as §2
[15] = Cell cycle arrest in KB/HeLa cells assessed as accumulation at S phase at 0.3 nM after 24 hrs by flow cytometric analysis; format: functional, cell-based; settings: Homo sapiens; how it was run: as §2
[16] = Cell cycle arrest in KB/HeLa cells assessed as accumulation at S phase at 1 nM after 24 hrs by flow cytometric analysis; format: functional, cell-based; settings: Homo sapiens; how it was run: as §2
[17] = Cell cycle arrest in KB/HeLa cells assessed as accumulation at S phase at 10 nM after 24 hrs by flow cytometric analysis; format: functional, cell-based; settings: Homo sapiens; how it was run: as §2
[18] = Cell cycle arrest in KB/HeLa cells assessed as accumulation at S phase at 31.6 nM after 24 hrs by flow cytometric analysis; format: functional, cell-based; settings: Homo sapiens; how it was run: as §2
[19] = Cell cycle arrest in KB/HeLa cells assessed as accumulation at S phase at 100 nM after 24 hrs by flow cytometric analysis; format: functional, cell-based; settings: Homo sapiens; how it was run: as §2
[20] = Cell cycle arrest in KB/HeLa cells assessed as accumulation at S phase at 316 nM after 24 hrs by flow cytometric analysis; format: functional, cell-based; settings: Homo sapiens; how it was run: as §2
[21] = Cell cycle arrest in KB/HeLa cells assessed as accumulation at S phase at 1000 nM after 24 hrs by flow cytometric analysis; format: functional, cell-based; settings: Homo sapiens; how it was run: as §2
[22] = Cell cycle arrest in KB/HeLa cells assessed as accumulation at G2M phase at 0.1 nM after 24 hrs by flow cytometric analysis; format: functional, cell-based; settings: Homo sapiens; how it was run: as §2
[23] = Cell cycle arrest in KB/HeLa cells assessed as accumulation at G2M phase at 0.3 nM after 24 hrs by flow cytometric analysis; format: functional, cell-based; settings: Homo sapiens; how it was run: as §2
[24] = Cell cycle arrest in KB/HeLa cells assessed as accumulation at G2M phase at 1 nM after 24 hrs by flow cytometric analysis; format: functional, cell-based; settings: Homo sapiens; how it was run: as §2
[25] = Cell cycle arrest in KB/HeLa cells assessed as accumulation at G2M phase at 3.16 nM after 24 hrs by flow cytometric analysis; format: functional, cell-based; settings: Homo sapiens
[26] = Cell cycle arrest in KB/HeLa cells assessed as accumulation at G2M phase at 10 nM after 24 hrs by flow cytometric analysis; format: functional, cell-based; settings: Homo sapiens; how it was run: as §2
[27] = Cell cycle arrest in KB/HeLa cells assessed as accumulation at G2M phase at 31.6 nM after 24 hrs by flow cytometric analysis; format: functional, cell-based; settings: Homo sapiens; how it was run: as §2
[28] = Cell cycle arrest in KB/HeLa cells assessed as accumulation at G2M phase at 100 nM after 24 hrs by flow cytometric analysis; format: functional, cell-based; settings: Homo sapiens; how it was run: as §2
[29] = Cell cycle arrest in KB/HeLa cells assessed as accumulation at G2M phase at 316 nM after 24 hrs by flow cytometric analysis; format: functional, cell-based; settings: Homo sapiens; how it was run: as §2
[30] = Cell cycle arrest in KB/HeLa cells assessed as accumulation at G2M phase at 1000 nM after 24 hrs by flow cytometric analysis; format: functional, cell-based; settings: Homo sapiens; how it was run: as §2
[31] = Cell cycle arrest in KB/HeLa cells assessed as accumulation at G1 phase at 0.1 nM after 24 hrs by flow cytometric analysis; format: functional, cell-based; settings: Homo sapiens; how it was run: as §2
[32] = Cell cycle arrest in KB/HeLa cells assessed as accumulation at G1 phase at 0.3 nM after 24 hrs by flow cytometric analysis; format: functional, cell-based; settings: Homo sapiens; how it was run: as §2
[33] = Cell cycle arrest in KB/HeLa cells assessed as accumulation at G1 phase at 1 nM after 24 hrs by flow cytometric analysis; format: functional, cell-based; settings: Homo sapiens; how it was run: as §2
[34] = Cell cycle arrest in KB/HeLa cells assessed as accumulation at G1 phase at 3.16 nM after 24 hrs by flow cytometric analysis; format: functional, cell-based; settings: Homo sapiens; how it was run: as §2
[35] = Cell cycle arrest in KB/HeLa cells assessed as accumulation at G1 phase at 10 nM after 24 hrs by flow cytometric analysis; format: functional, cell-based; settings: Homo sapiens; how it was run: as §2
[36] = Cell cycle arrest in KB/HeLa cells assessed as accumulation at G1 phase at 31.6 nM after 24 hrs by flow cytometric analysis; format: functional, cell-based; settings: Homo sapiens; how it was run: as §2
[37] = Cell cycle arrest in KB/HeLa cells assessed as accumulation at G1 phase at 100 nM after 24 hrs by flow cytometric analysis; format: functional, cell-based; settings: Homo sapiens; how it was run: as §2
[38] = Cell cycle arrest in KB/HeLa cells assessed as accumulation at G1 phase at 316 nM after 24 hrs by flow cytometric analysis; format: functional, cell-based; settings: Homo sapiens; how it was run: as §2
[39] = Cell cycle arrest in KB/HeLa cells assessed as accumulation at G1 phase at 1000 nM after 24 hrs by flow cytometric analysis; format: functional, cell-based; settings: Homo sapiens; how it was run: as §2

COc1ccc(S(=O)(=O)Oc2c3ccccc3cc3sccc23)cc1
pIC50 (K562): 7.22
IC50 (Tubulin [1]): 910 nM
pIC50 (Tubulin [2]): 6.29
pIC50 [3]: 6.74
pIC50 (SK-OV-3): 6.68
pIC50 (SF-268): 6.59
pIC50 (NCI-H460): 6.68
pIC50 (RKO [4]): 6.74
pIC50 (RKO [5]): < 5.05
pIC50 [6]: 6.77
pIC50 [7]: 6.72
pIC50 (L1210 [8]): 6.72
pIC50 (L1210 [9]): 6.70
pIC50 (P388 [10]): 6.74
pIC50 (P388 [11]): 6.74
pEC50 [12]: 6.90
Activity [13]: 27.1%
Activity [14]: 26.5%
Activity [15]: 26.6%
Activity [16]: 26.7%
Activity [17]: 27.4%
Activity [18]: 28.6%
Activity [19]: 32.1%
Activity [20]: 7%
Activity [21]: 9.7%
Activity [22]: 12.3%
Activity [23]: 12%
Activity [24]: 11.4%
Activity [25]: 11.3%
Activity [26]: 11.9%
Activity [27]: 11.7%
Activity [28]: 16.7%
Activity [29]: 92.1%
Activity [30]: 88.7%
Activity [31]: 60.6%
Activity [32]: 61.4%
Activity [33]: 61.9%
Activity [34]: 62.2%
Activity [35]: 60.7%
Activity [36]: 59.8%
Activity [37]: 51.2%
Activity [38]: 0.9%
Activity [39]: 1.6%

COc1ccc(S(=O)(=O)Oc2c3ccccc3cc3ccccc23)cc1
pIC50 (K562): 7.05
IC50 (Tubulin [1]): 1200 nM
pIC50 (Tubulin [2]): 6.25
pIC50 [3]: 6.43
pIC50 (SK-OV-3): 6.60
pIC50 (SF-268): 6.47
pIC50 (NCI-H460): 6.19
pIC50 (RKO [4]): 6.55
pIC50 (RKO [5]): < 5.05
pIC50 [6]: 6.36
pIC50 [7]: 6.44
pIC50 (L1210 [8]): 6.27
pIC50 (L1210 [9]): 6.34
pIC50 (P388 [10]): 6.42
pIC50 (P388 [11]): 6.57
pEC50 [12]: 6.87
Activity [13]: 26.7%
Activity [14]: 26%
Activity [15]: 26%
Activity [16]: 26.2%
Activity [17]: 25.5%
Activity [18]: 26.8%
Activity [19]: 31%
Activity [20]: 4.8%
Activity [21]: 8.4%
Activity [22]: 11.9%
Activity [23]: 12.4%
Activity [24]: 11.7%
Activity [25]: 11.4%
Activity [26]: 12.6%
Activity [27]: 11.4%
Activity [28]: 12.6%
Activity [29]: 94.4%
Activity [30]: 90.5%
Activity [31]: 61.4%
Activity [32]: 61.6%
Activity [33]: 62.1%
Activity [34]: 62.7%
Activity [35]: 61.8%
Activity [36]: 61.8%
Activity [37]: 56.4%
Activity [38]: 0.8%
Activity [39]: 1.1%
